We go through one compound from ChEMBL document CHEMBL4321831, “Vaccine Adjuvants Derivatized from Momordica Saponins I and II” (J Med Chem, 2019).

Active and inactive are the calls of the source. The calls are words filed in the database; no cut-off is given here.

Data set [1] is described as follows: Acute toxicity in BALB/c mouse assessed as lethargy at 100 to 2000 ug, sc measured at day 7 post injection. It is filed as organism-based. The conditions noted are these: in vivo. The method, boiled down:
(§1)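 Female BALB/c mice, 10 weeks old, 5 per group, given a single subcutaneous injection in the neck of adjuvant in 0.1 mL PBS at doses from 100 to 5000 μg, with untreated controls. Survival was counted 5 days after injection. Surviving mice were checked through day 7 for fur condition, behaviour, lethargy and lesion formation.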

Data set [2] deals with Mus musculus. Nature of the data set: Immuno-adjuvant activity in OVA-immunized BALB/c mouse assessed as potentiation of antibody response to OVA by measuring serum anti-OVA IgG2a activity at 100 ug, sc administered immediately and on day 14, 28 and measured at week 2 by ELISA. It is filed as functional, organism-based. The method, boiled down: (§2)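 Female BALB/c mice (8–10 weeks, six per group) got sc OVA (20 μg) plus adjuvant (100 μg) on days 0, 14 and 28. Tail-vein serum was taken before each dose and 2 weeks after the last. ELISA plates were coated with OVA (0.1 μg/mL) in borate-buffered saline, pH 8.2. Serial 2-fold serum dilutions were run in duplicate, detected with HRP anti-mouse IgG/IgG1/IgG2a and o-phenylenediamine, and read at 490 nm.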
On the technique in general: An ELISA detects its analyte on a solid surface through an enzyme-linked reagent.

The nature of data set [3]: Acute toxicity in BALB/c mouse assessed as mouse survival at 100 to 2000 ug, sc measured after 5 days. It is filed as organism-based. The conditions noted are these: in vivo. A digest of the protocol: as §1
Data set [4] concerns Mus musculus. Put plainly: Immuno-adjuvant activity in recombinant Porphyromonas gingivalis HagB-immunized BALB/c mouse assessed as potentiation of antibody response to rHagB by measuring increase in serum anti-rHagB IgG1 activity at 100 ug, sc administered immediately and on day 14, 28 and measured at week 2 to 4 by ELISA. It is filed as functional, organism-based.
Data set [5] deals with Mus musculus. Nature of the data set: Immuno-adjuvant activity in OVA-immunized BALB/c mouse assessed as potentiation of antibody response to OVA by measuring increase in serum anti-OVA IgG1 activity at 100 ug, sc administered immediately and on day 14, 28 and measured at week 2 to 4 by ELISA. It is filed as functional, organism-based. The method, boiled down: as §2
Data set [6] concerns Mus musculus. Put plainly: Immuno-adjuvant activity in OVA-immunized BALB/c mouse assessed as potentiation of antibody response to OVA by measuring increase in serum anti-OVA IgG1 activity at 100 ug, sc administered immediately and on day 14, 28 and measured at week 6 by ELISA. It is filed as functional, organism-based. The method, boiled down: as §2
Data set [7] relates to Mus musculus. Nature of the data set: Immuno-adjuvant activity in OVA-immunized BALB/c mouse assessed as potentiation of antibody response to OVA by measuring increase in serum anti-OVA IgG2a activity at 100 ug, sc administered immediately and on day 14, 28 and measured at week 4 to 6 by ELISA. It is filed as functional, organism-based. The method, boiled down:
as §2

The test system of data set [8] is Mus musculus. Put plainly: Immuno-adjuvant activity in OVA-immunized BALB/c mouse assessed as potentiation of antibody response to OVA by measuring ratio of serum anti-OVA IgG2a to serum anti-OVA IG1 level at 100 ug, sc administered immediately and on day 14, 28 and measured at week 6 by ELISA. It is filed as functional.
Data set [9] is described as follows: Acute toxicity in BALB/c mouse assessed as lesion formation at 100 to 2000 ug, sc measured at day 7 post injection. It is filed as organism-based. The following applies: in vivo. A digest of the protocol: as §1
The subject of data set [10] is Mus musculus. Nature of the data set: Immuno-adjuvant activity in recombinant Porphyromonas gingivalis HagB-immunized BALB/c mouse assessed as potentiation of antibody response to rHagB by measuring increase in serum anti-rHagB IgG activity at 100 ug, sc administered immediately and on day 14, 28 and measured at week 2 to 4 by ELISA. It is filed as functional, organism-based.

Data set [11] concerns Mus musculus. Nature of the data set: Immuno-adjuvant activity in recombinant Porphyromonas gingivalis HagB-immunized BALB/c mouse assessed as potentiation of antibody response to rHagB by measuring increase in serum anti-rHagB IgG activity at 100 ug, sc administered immediately and on day 14, 28 and measured at week 6 by ELISA. It is filed as functional, organism-based.
Data set [12] deals with Mus musculus. Nature of the data set: Immuno-adjuvant activity in OVA-immunized BALB/c mouse assessed as potentiation of antibody response to OVA by measuring increase in serum anti-OVA IgG activity at 100 ug, sc administered immediately and on day 14, 28 and measured at week 2 to 6 by ELISA. It is filed as functional, organism-based. The method, boiled down:
as §2

Data set [13] deals with Mus musculus. Put plainly: Immuno-adjuvant activity in recombinant Porphyromonas gingivalis HagB-immunized BALB/c mouse assessed as potentiation of antibody response to rHagB by measuring increase in serum anti-rHagB IgG2a activity at 100 ug, sc administered immediately and on day 14, 28 and measured at week 2 to 6 by ELISA. It is filed as functional, organism-based.
Data set [14] can be described thus: Toxicity in OVA-immunized BALB/c mouse assessed as changes in body weight at 100 ug, sc administered immediately and on day 14, 28 and measured at week 6. It is filed as organism-based. The following applies: in vivo. The method, boiled down:
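Female BALB/c mice (8–10 weeks, six per group) received sc OVA (20 μg) with adjuvant (100 μg) on days 0, 14 and 28. Body weight was recorded before each immunization and 2 weeks after the final one.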

Data set [15] concerns Mus musculus. Put plainly: Immuno-adjuvant activity in OVA-immunized BALB/c mouse assessed as potentiation of antibody response to OVA by measuring serum anti-OVA IgG2a level at 100 ug, sc administered immediately and on day 14, 28 and measured at week 6 by ELISA (reference value: 0.1 ug/ml). It is filed as functional. A digest of the protocol:
as §2

A short description of data set [16]: Acute toxicity in BALB/c mouse assessed as normal animal behaviour with healthy fur at 100 to 2000 ug, sc measured at day 5 post injection. It is filed as organism-based. The conditions noted are these: in vivo. The method, boiled down: as §1
Data set [17] has as its system Mus musculus. Nature of the data set: Immuno-adjuvant activity in recombinant Porphyromonas gingivalis HagB-immunized BALB/c mouse assessed as potentiation of antibody response to rHagB by measuring serum anti-rHagB IgG1 activity at 100 ug, sc administered immediately and on day 14, 28 and measured at week 6 by ELISA. It is filed as functional, organism-based.
Data set [18] in a line: Acute toxicity in BALB/c mouse assessed as mouse survival at 5000 ug, sc measured after 5 days. The conditions noted are these: in vivo. It is filed as organism-based. A digest of the protocol:
as §1

For data set [19], the system named is Mus musculus. Put plainly: Immuno-adjuvant activity in OVA-immunized BALB/c mouse assessed as potentiation of antibody response to OVA by measuring serum anti-OVA IgG1 level at 100 ug, sc administered immediately and on day 14, 28 and measured at week 6 by ELISA (reference value: 113 +/- 37 ug/ml). It is filed as functional. The method, boiled down:
as §2

Turning to `CCCCCCCCCCCCNC(=O)[C@H]1O[C@@H](O[C@H]2CC[C@]3(C)[C@H]4CC=C5[C@H]6CC(C)(C)CC[C@]6(C(=O)O[C@@H]6O[C@H](C)[C@H](O)[C@H](O)[C@H]6O[C@@H]6O[C@@H](C)[C@H](O[C@@H]7OC[C@@H](O)[C@H](O)[C@H]7O)[C@@H](O[C@@H]7O[C@H](CO)[C@@H](O)[C@H](O[C@@H]8OC[C@@H](O)[C@H](O)[C@H]8O)[C@H]7O)[C@H]6O)CC[C@@]5(C)[C@]4(C)CC[C@H]3[C@]2(C)C=O)[C@H](O[C@@H]2O[C@H](CO)[C@H](O)[C@H](O)[C@H]2O)[C@@H](O[C@@H]2O[C@@H](C)[C@H](O)[C@@H](O)[C@H]2O)[C@@H]1O`, the Activity result was “Non-Toxic” in data set [1]; “Non-Toxic” in data set [9]; “Non-Toxic” in data set [14]; 208 µg/mL with Mus musculus [15]; “Non-Toxic” in data set [16]; 713 µg/mL in the data set on Mus musculus [19]. Moreover, the result with Mus musculus [2] and with Mus musculus [17] was inactive. In addition, the survival at 120 h was 100% in data set [3] and 0% in data set [18]. The outcome with Mus musculus [4], in the data set on Mus musculus [5], in the data set with Mus musculus [6], in the data set on Mus musculus [7], with Mus musculus [10] and with Mus musculus [11] was Active. Moreover, the result in the data set on Mus musculus [12] and in the data set on Mus musculus [13] was Active. For the same compound, the Ratio in the data set with Mus musculus [8] was 0.312.
